Bioassay records as filed in PubChem.
Hits are enriched below; roughly 3.7% of the tested compounds scored in any of these assays.
KCNQ1 block: inhibitors of human KCNQ1 channel, primary screen, cell-based, thallium flux, high-throughput. B-score at 10 µM. CHO-K1 KCNQ1, FluxOR thallium flux fluorescence; stronger effect = higher value. Potassium voltage-gated channel subfamily KQT member 1 (Homo sapiens), P51787. 310,000 tested, 1.3% active;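 active = compounds whose thallium flux B-score, printed positive for inhibition, exceeds three library SD while starting fluorescence stays within three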;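 also: channel opened by potassium depolarization with thallium stimulus after 20 min compound exposure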
KCNK9 block: KCNK9 potassium channel inhibitors, primary screen, HEK293 cells, thallium flux | Potassium channel subfamily K member 9 (Homo sapiens), Q9NPC2 | FluxOR thallium flux fluorescence; stronger effect = lower value | B-score at 10 µM | 310,000 tested, 1.2% active;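 active = ratio B-score over 3 SD below the library mean, with starting fluorescence within 5 SD of its mean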;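 also: negative B-score means less thallium flux so channel inhibition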
hERG protect: hERG rescue from dofetilide block, primary screen, cell-based, CHO-hERG, FluxOR thallium flux, dofetilide IC70; Voltage-gated inwardly rectifying potassium channel KCNH2 (Homo sapiens), Q12809; dofetilide IC70 present; activation (rescue from dofetilide block), less the hit threshold, % at 10 µM; 310,000 tested, 0.51% active; AID 1511, 2009;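 active = activation above the mean of controls blocked by dofetilide plus 5 SD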;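 also: thallium influx through hERG after potassium depolarization seen as dye fluorescence rise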
Target sequence (Q12809 whole entry, looked up): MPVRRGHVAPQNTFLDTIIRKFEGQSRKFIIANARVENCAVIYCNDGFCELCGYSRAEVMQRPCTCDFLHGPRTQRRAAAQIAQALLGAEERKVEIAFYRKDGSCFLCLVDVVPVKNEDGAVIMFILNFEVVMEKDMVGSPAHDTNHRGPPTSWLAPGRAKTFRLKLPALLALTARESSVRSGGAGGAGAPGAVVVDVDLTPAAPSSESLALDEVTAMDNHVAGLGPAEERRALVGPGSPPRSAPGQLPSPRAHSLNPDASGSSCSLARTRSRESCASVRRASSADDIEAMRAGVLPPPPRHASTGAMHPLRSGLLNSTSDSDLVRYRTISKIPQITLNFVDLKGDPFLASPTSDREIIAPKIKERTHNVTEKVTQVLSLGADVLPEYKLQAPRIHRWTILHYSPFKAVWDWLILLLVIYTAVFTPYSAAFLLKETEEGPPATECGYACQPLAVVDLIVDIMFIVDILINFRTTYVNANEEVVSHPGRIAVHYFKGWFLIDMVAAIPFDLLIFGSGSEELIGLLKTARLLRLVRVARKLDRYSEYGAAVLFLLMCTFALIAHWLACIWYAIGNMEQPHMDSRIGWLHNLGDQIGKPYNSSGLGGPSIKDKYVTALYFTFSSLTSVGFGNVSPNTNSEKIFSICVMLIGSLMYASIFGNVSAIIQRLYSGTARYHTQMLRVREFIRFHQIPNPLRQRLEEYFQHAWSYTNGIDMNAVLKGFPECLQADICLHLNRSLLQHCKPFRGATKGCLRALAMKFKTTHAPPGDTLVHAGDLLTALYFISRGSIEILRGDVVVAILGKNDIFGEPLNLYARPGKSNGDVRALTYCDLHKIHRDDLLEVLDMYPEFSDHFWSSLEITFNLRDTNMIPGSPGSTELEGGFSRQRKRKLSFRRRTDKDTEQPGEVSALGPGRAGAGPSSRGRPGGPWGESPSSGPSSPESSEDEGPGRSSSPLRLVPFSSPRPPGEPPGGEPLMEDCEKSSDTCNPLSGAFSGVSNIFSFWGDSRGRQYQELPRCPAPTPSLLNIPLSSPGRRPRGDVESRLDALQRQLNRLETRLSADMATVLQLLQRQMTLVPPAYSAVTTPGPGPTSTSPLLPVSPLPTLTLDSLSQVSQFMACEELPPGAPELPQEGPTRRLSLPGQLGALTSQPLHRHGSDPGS
Kir21 block: inhibitors of mouse Kir2.1 inward-rectifier potassium channel; AID 1672, 2009; B-score at 10 µM; 310,000 tested, 0.85% active; HEK293-Kir2.1, FluxOR thallium flux fluorescence; stronger effect = lower value;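 active = fluorescence ratio B-score at or below minus 3 SD of library scores, with starting-brightness B-score within 2 SD, cut at about -4.2 in these data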;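 also: channel flux triggered by added potassium and thallium sulfate stimulus; B-score of peak minus minimum fluorescence over baseline after thallium stimulus; more negative B-score means stronger Kir2.1 block with less thallium influx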
KCNK3 inh: human KCNK3 channel inhibitors, primary screen, CHO cells, FluxOR thallium flux, B-score; Potassium channel subfamily K member 3 (Homo sapiens), O14649; FluxOR fluorescence; stronger effect = lower value; B-score at 10 µM; 340,000 tested, 0.84% active;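 active = B-score under library mean minus 4 SD, starting fluorescence ratio at most library mean plus 5 SD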;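 also: more negative B-score means stronger inhibition of thallium flux through KCNK3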
KCNQ1 act: potentiators or activators of KCNQ1 channel, primary screen, cell-based, thallium flux, high-throughput; Potassium voltage-gated channel subfamily KQT member 1 (Homo sapiens), P51787; CHO-K1 KCNQ1, thallium flux FluxOR fluorescence; stronger effect = higher value; B-score at 10 µM; 310,000 tested, 0.35% active; AID 2648, 2010;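 active = fluorescence ratio B-score, a plate-corrected score, at least three library SD, with initial intensity B-score within 5 SD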
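Schedule – 37 °C overnight plating, 90-min dark dye load, 20-min compound pretreatment · System – stable KCNQ1 CHO-K1 line · Probe or stimulus – thallium- and potassium-containing depolarizing buffer · Measured by – kinetic FluxOR fluorescence, 10 s baseline plus 110 s post-stimulus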
* hit, by the source's call.

How did O=C(Nc1nc(-c2ccccc2)cs1)c1cccc([N+](=O)[O-])c1 do in these assays?
KCNQ1 block: inactive; KCNK9 block: inactive; hERG protect: -10.1; Kir21 block: 3.49; KCNK3 inh: inactive; KCNQ1 act: inactive

How did COc1ccccc1NC(=O)CSCC(=O)N1c2ccccc2CCc2ccccc21 do in these assays?
KCNQ1 block: inactive; KCNK9 block: -7.06*; hERG protect: -10.0; Kir21 block: -0.69; KCNK3 inh: inactive; KCNQ1 act: inactive

Results for Cc1[nH]c2ccccc2c1/C=N/NC(=S)NCc1ccccc1 ?
KCNQ1 block: 6*; KCNK9 block: inactive; hERG protect: -3.6; Kir21 block: 1.65; KCNK3 inh: inactive; KCNQ1 act: inactive

How did CCCn1c(=O)c(C(=O)NCc2ccncc2)c(O)c2ccccc21 do in these assays?
KCNQ1 block: inactive; KCNK9 block: inactive; hERG protect: -3.8; Kir21 block: 1.03; KCNK3 inh: inactive; KCNQ1 act: inactive

Results for Cc1ccc(-c2ccc(C(=O)NCc3ccccc3)o2)c2ccccc12 ?
KCNQ1 block: inactive; KCNK9 block: inactive; hERG protect: -10.4; Kir21 block: 0.21; KCNK3 inh: inactive; KCNQ1 act: inactive

What do the screens show for `O=C(Nc1nc(-c2ccccc2)cs1)NC1CCCCC1`?
KCNQ1 block: inactive; KCNK9 block: inactive; hERG protect: -11.2; Kir21 block: 0.1; KCNK3 inh: inactive; KCNQ1 act: inactive

What do the screens show for `Cc1csc(NC(=O)CCS(=O)(=O)c2ccc(Br)cc2)n1`?
KCNQ1 block: inactive; KCNK9 block: inactive; hERG protect: -0.4; Kir21 block: -4.32*; KCNK3 inh: inactive; KCNQ1 act: inactive

What do the screens show for `O=C(NC(=S)Nc1ccc(N2CCOCC2)cc1)c1cccs1`?
KCNQ1 block: inactive; KCNK9 block: inactive; hERG protect: 0.0; Kir21 block: -0.53; KCNK3 inh: inactive; KCNQ1 act: inactive

What do the screens show for `C/C(=N\NC(=S)NCc1ccccc1)c1ccccc1`?
KCNQ1 block: inactive; KCNK9 block: inactive; hERG protect: -10.4; Kir21 block: 0.44; KCNK3 inh: inactive; KCNQ1 act: inactive

What do the screens show for `COc1ccc([N+](=O)[O-])c(S(=O)(=O)c2ccccc2)n1`?
KCNQ1 block: inactive; KCNK9 block: inactive; hERG protect: -8.0; Kir21 block: -3.74; KCNK3 inh: inactive; KCNQ1 act: inactive

What do the screens show for `COc1ccc(C(CNC(=O)Cc2ccccc2F)N2CCCCC2)cc1` (stereo unspecified)?
KCNQ1 block: inactive; KCNK9 block: inactive; hERG protect: 6.3*; Kir21 block: -1.81; KCNK3 inh: inactive; KCNQ1 act: inactive

Results for CN(C)/C=C1/N=C(c2ccccc2)OC1=O ?
KCNQ1 block: inactive; KCNK9 block: inactive; hERG protect: -2.7; Kir21 block: 0.1; KCNK3 inh: inactive; KCNQ1 act: inactive

How did Cc1cc(C)cc(C(=O)NC(CC(N)=O)c2ccc(N3CCN(c4ccccc4)CC3)c([N+](=O)[O-])c2)c1 (stereo unspecified) do in these assays?
KCNQ1 block: inactive; KCNK9 block: inactive; hERG protect: -4.2; Kir21 block: 1.31; KCNK3 inh: inactive; KCNQ1 act: inactive

What do the screens show for `O=C(Nc1ccc(Cl)cc1C(F)(F)F)C(Sc1nnc(-c2cccs2)o1)c1ccccc1` (stereo unspecified)?
KCNQ1 block: 6*; KCNK9 block: inactive; hERG protect: -11.7; Kir21 block: 1.92; KCNK3 inh: inactive; KCNQ1 act: inactive

How did CC(=O)Nc1nc(=S)ss1 do in these assays?
KCNQ1 block: inactive; KCNK9 block: inactive; hERG protect: -8.2; Kir21 block: -0.1; KCNK3 inh: inactive; KCNQ1 act: inactive

How did COc1ccc(-c2oc3ccccc3c(=O)c2OC(C)=O)cc1 do in these assays?
KCNQ1 block: inactive; KCNK9 block: inactive; hERG protect: 4.5; Kir21 block: -0.05; KCNK3 inh: inactive; KCNQ1 act: 41*

What do the screens show for `COc1cccc(OCc2nnc(SCC(=O)OC3CCCCC3)n2C)c1`?
KCNQ1 block: inactive; KCNK9 block: inactive; hERG protect: -12.6; Kir21 block: -4.83*; KCNK3 inh: inactive; KCNQ1 act: inactive

What do the screens show for `CCN(CC)S(=O)(=O)c1cccc(-c2nnc(SCC(=O)c3cc(C)n(C)c3C)o2)c1`?
KCNQ1 block: inactive; KCNK9 block: inactive; hERG protect: 0.9; Kir21 block: -0.7; KCNK3 inh: inactive; KCNQ1 act: inactive

Results for Cc1ccc(C[n+]2cccc(-c3ccccc3)c2)c(C)c1 ?
KCNQ1 block: inactive; KCNK9 block: inactive; hERG protect: -12.7; Kir21 block: -4.28*; KCNK3 inh: inactive; KCNQ1 act: inactive

What do the screens show for `OCCNc1nc(-c2ccccc2)c2cc(Cl)ccc2n1`?
KCNQ1 block: inactive; KCNK9 block: inactive; hERG protect: -5.2; Kir21 block: 1.39; KCNK3 inh: inactive; KCNQ1 act: inactive

Results for COc1ccc(/C=C2\SC(c3ccc(C)cc3)=NC2=O)cc1OC ?
KCNQ1 block: inactive; KCNK9 block: inactive; hERG protect: 9.7*; Kir21 block: 0.19; KCNK3 inh: inactive; KCNQ1 act: inactive

What do the screens show for `CC[n+]1ccc(/C=C/c2c[nH]c3ccccc23)cc1`?
KCNQ1 block: 10*; KCNK9 block: inactive; hERG protect: -24.1; Kir21 block: -5.94; KCNK3 inh: inactive; KCNQ1 act: inactive

Results for COc1ccc(NC(=O)CCN(c2ccc(OC)cc2)S(=O)(=O)c2ccc(C)c(C)c2)cc1 ?
KCNK3 inh: inactive

How did O=C(COc1ccc(Cl)cc1Cl)NC(=S)N1CCCc2ccccc21 do in these assays?
KCNQ1 block: inactive; KCNK9 block: inactive; hERG protect: 13.1*; Kir21 block: 0.04; KCNK3 inh: inactive; KCNQ1 act: inactive

Results for CCN(CC)CCn1c(OC)cc(=O)[nH]c1=O ?
KCNQ1 block: inactive; KCNK9 block: inactive; hERG protect: -6.4; Kir21 block: 0.41; KCNK3 inh: inactive; KCNQ1 act: 7*

Results for CCOc1cc(/C=N/O)ccc1OCc1ccc(F)cc1 ?
KCNQ1 block: inactive; KCNK9 block: inactive; hERG protect: -4.1; Kir21 block: -0.79; KCNK3 inh: inactive; KCNQ1 act: inactive

How did C[C@H](CO)N1C[C@H](C)[C@@H](CN(C)Cc2ccncc2)Oc2c(NC(=O)Cc3ccccc3)cccc2C1=O do in these assays?
KCNK3 inh: -10.6*

How did COc1ccc(/C=C/CN2CCCC(CCC(=O)NCc3ccc(F)c(F)c3)C2)cc1 (stereo unspecified) do in these assays?
KCNQ1 block: inactive; KCNK9 block: inactive; hERG protect: -14.8; Kir21 block: -4.9*; KCNK3 inh: inactive; KCNQ1 act: inactive

What do the screens show for `CC1COc2ccccc2N1S(=O)(=O)c1ccc(Cl)cc1` (stereo unspecified)?
KCNQ1 block: inactive; KCNK9 block: inactive; hERG protect: -16.8; Kir21 block: -4.41*; KCNK3 inh: inactive; KCNQ1 act: inactive

How did Clc1cccc(CN2CCC(Cc3ccccc3)CC2)c1 do in these assays?
KCNQ1 block: inactive; KCNK9 block: inactive; hERG protect: -14.1; Kir21 block: -7.21*; KCNK3 inh: inactive; KCNQ1 act: inactive
